Compound activity: PubChem BioAssay, several laboratories
STAT1 inh – reduces IFN-gamma driven STAT1 reporter signal; hit rate 0.35% among 200,000; AID 920; inhibition, % at 5.5 µM; NIH 3T3 STAT1-luciferase reporter, luminescence;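 active = inhibition above a set limit, the mean inhibition across all tested compounds plus 3 SD, cut at about 34% in these data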;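 note: 0% = IFN-gamma with DMSO and 100% = IFN-gamma with 300 µM nifuroxazide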
STAT1 act – increases IFN-gamma driven STAT1 reporter signal; activation (% of control), % at 5.5 µM; NIH 3T3 STAT1-luciferase reporter, luminescence; 100% = IFN-gamma alone, no compound; hit rate 2.6% among 200,000;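 active = activation above the screen-wide mean activation plus 3 SD, cut at about 130% in these data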;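 note: raw ratio to IFN-gamma control signal so 100% means no change and 0% no light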
NF-kB expr up – NF-kB expression increase, human neuronal cells | fold change at 12.5 µM | hit rate 1.6% among 190,000 | NF-kB reporter expression; stronger effect = higher value | AID 1239; in the data active = fold change above about 3.3
APP 5'UTR act – activates APP 5'UTR luciferase reporter; activation, % at 2 µM; AID 1276; hit rate 1% among 190,000; SH-SY5Y APP 5'UTR luciferase reporter, luminescence; zero percent = DMSO vehicle wells;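 active = activation above a set limit, based on mean plus 3 SD of controls, cut at about 140% in these data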
STAT3 act – increases IL-6 driven STAT3 reporter signal; activation (% of control), % at 5.6 µM; U3A cells, IL-6 STAT3-luciferase reporter, luminescence; 100% = signal with IL-6 EC80 alone; hit rate 0.91% among 190,000; AID 871;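 active = activation above the screen-wide mean of compound activation plus 3 SD, cut at about 130% in these data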;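 note: 0% = background luminescence of wells with medium and substrate only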
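Test system: human U3A cells carrying STAT3-luciferase construct; control set: IL-6-only wells as 100% reference; timing: compound pre-incubation 1 h before IL-6, then 6 h stimulation at 37 °C; also added: IL-6 stimulus at 33 ng/mL final; evaluation: % activation versus median of IL-6-stimulated wells; detection: reporter luminescence signal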
STAT3 blocker – STAT3 signaling inhibition; U3A cells, IL-6 STAT3-luciferase reporter, luminescence; host cell line lacks STAT1; inhibition, % at 5.5 µM; hit rate 0.89% among 190,000;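 active = inhibition above the mean inhibition across all screened compounds plus 3 SD, cut at about 44% in these data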;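 note: 0% = DMSO only wells and 100% = 100 µM nifuroxazide control wells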
Starred values were filed as active, the others as inactive; . = no result shown. Shown are actives, neighbours in structure and some others; about 4.9% of the full set was active somewhere.

SMILES | STAT1 inh | STAT1 act | NF-kB expr up | APP 5'UTR act | STAT3 act | STAT3 blocker
CCOC(=O)c1c(C)oc2c1c(C(c1cccnc1)N1CCOCC1)c(O)c1ccccc12 (configuration not stated) | 0 | 100 | 3.6* | 103 | 133* | -32
Cc1ccc2c(c1)C(=O)C(=O)N2CCOc1ccccc1 | -27 | 123 | 3.6* | -79 | 95 | 9
O=C(Nc1ccccc1C(=O)O)c1ccc2ccccc2n1 | 0 | 100 | 1.8 | 23 | 118 | -11
NC(=O)c1ccsc1NC(=O)COC(=O)CSc1ccc(Cl)cc1 | -2 | 100 | . | 8 | 94 | 12
CCC(=O)Nc1ccc(NC(=O)c2ccco2)cc1 | -34 | 131* | 1.9 | 40 | 96 | 8
CCc1nnc(NC(=O)c2ccc(-c3ccc(F)cc3)o2)s1 | -2 | 100 | 1.3 | 2 | 83 | 23
CS(=O)(=O)c1ccc(C(=O)N2CCN(Cc3ccccc3)CC2)cc1 | -5 | 105 | 1.1 | 12 | 99 | 7
c1ccc(Nc2nc(-c3cccs3)cs2)nc1 | -38 | 136* | 9.6* | 181* | 95 | 8
CC1CCCCN1S(=O)(=O)c1ccc(C(=O)Nc2nnc(-c3ccccn3)o2)cc1 (configuration not stated) | -3 | 101 | 0.99 | 37 | 98 | 10
Cc1cc(NC(=O)c2ccccc2[N+](=O)[O-])ccc1Br | -44 | 138* | 2.2 | 47 | 94 | 10
Cc1cc(C(=O)COC(=O)c2ccc[nH]c2=O)c(C)n1C | -11 | 110 | 0.59 | 1 | 103 | -1
CCOC(=O)N1CCN(c2nc3ccccc3nc2C(C#N)S(=O)(=O)c2ccc(C)cc2)CC1 (configuration not stated) | 1 | 99 | 0.71 | 3 | 98 | 3
Cc1ccc(C2=NCN(c3ccc(C(=O)O)cc3)C(=S)N2)cc1 | -37 | 136* | 1.8 | 28 | 106 | -5
O=c1[nH]c(SCc2nc3c(cnn3-c3ccccc3)c(=O)[nH]2)nc2ccccc12 | -16 | 114 | 1.8 | -25 | 160* | -68
Cc1cc(C)c2nc(-n3nc(C)cc3N)cc(C)c2c1 | -45 | 143* | 1.8 | 91 | 120 | -26
CN1c2ccccc2C(=O)NC1c1ccc(Cl)cc1 (configuration not stated) | 6 | 93 | 1.2 | 3 | 93 | 15
N/C(=N\OC(=O)/C=C/c1ccccc1Cl)c1ccncc1 | -17 | 113 | 3.8* | 235* | 91 | 16
COc1ccccc1N(CC(=O)NC1CCCC1)C(=O)c1oc(C(C)(C)C)cc1C | 11 | 88 | 0.95 | 2 | 98 | 8
Cc1ccc(N=Cc2nc(-c3ccco3)oc2O)cc1 | -44 | 141* | 3.5* | 75 | 98 | 5
O=C(NC1=NCCS1)c1ccc(Br)s1 | -41 | 138* | 3.1 | 117 | 105 | 0
O=C(Nc1ccc2c(c1)OCO2)c1cccc(Cl)c1 | -31 | 129* | 2.9 | 59 | 98 | 6
COc1ccc(OCc2cccc(C(=O)Nn3cc([N+](=O)[O-])cn3)c2)cc1 | 88* | 21 | 7.4* | 25 | 61 | 49*
Clc1ccccc1-c1nc(N/N=C/c2cccnc2)c2ccccc2n1 | 8 | 92 | 0.44 | 0 | 75 | 33
CCOC(=O)CCSc1nc(-c2ccc3c(c2)OCO3)cc(C(F)(F)F)c1C#N | -8 | 107 | 1.1 | -9 | 98 | 3
CCCN1CNC(=S)N(c2ccccc2OCC)C1 | -7 | 106 | 1 | -1 | 108 | -10
SMILES | STAT1 inh | STAT1 act | NF-kB expr up | APP 5'UTR act | STAT3 act | STAT3 blocker
O=C(NC1CCCCC1)N1CCN(C(c2ccccc2)c2ccccc2)CC1 | 7 | 94 | 1.2 | -14 | 107 | -3
CN1CCN(C(=O)NCC23CC4CC(CC(C4)C2)C3)CC1 | -5 | 101 | 1.1 | -9 | 106 | -2
N/C(=N\OC(=O)COc1ccc2ccccc2c1Br)c1ccccn1 | -42 | 139* | . | 67 | 100 | 6
Cc1cc(/C=C2/C(=O)NN(c3ccccc3)C2=O)c(C)n1-c1cccc(O)c1 | -16 | 114 | 0.92 | 181* | 76 | 24
Cc1nc(NC2=NCN(CCCN3CCOCC3)CN2)nc2c(C)cccc12 | -10 | 109 | 1.2 | -16 | 183* | -86
COC(=O)c1[nH]c2ccc(C)cc2c1NC(=O)CN1CCN(c2ccccc2)CC1 | 13 | 88 | 0.54 | 3 | 73 | 37
O=C(Nc1nc2ccccc2s1)c1cnccn1 | -18 | 116 | 4* | 55 | 69 | 36
CCc1ccc(OCCNC(=O)c2ccccc2SCc2ccccc2)cc1 | 6 | 95 | 0.66 | 0 | 134* | -27
COc1ccccc1NC(=O)Nc1ccc2c(c1)OCCO2 | -32 | 133* | 2.1 | . | 103 | -1
CCOC(=O)C1=C(C)NC(SCC(=O)Nc2cc(C)on2)=C(C#N)C1c1cccs1 (configuration not stated) | 51* | 62 | 1 | 4 | 86 | 18
O=C(Nc1nc(-c2ccc(F)c(F)c2)cs1)c1ccc(OCC2CCCO2)cc1 (configuration not stated) | -11 | 110 | 0.99 | 24 | 95 | 1
COc1ccc(-c2ccc(SC)nn2)cc1 | 59* | 46 | . | 114 | 30 | 84*
Cc1ccc2oc(-c3ccccc3)nc2c1 | -49 | 134* | 2.5 | 39 | 91 | 11
Fc1ccc(/C=N/Nc2ccccn2)cc1 | -19 | 117 | 2 | 49 | 97 | 1
COCCOCCn1c(/C=C/c2ccccc2)nc2ccccc21 | -42 | 135* | 6* | 166* | 78 | 31
CCC(=O)c1ccc(OCc2ccc(C(=O)OC)cc2)c(OC)c1 | 3 | 98 | 1.2 | -3 | 103 | -3
c1ccc(-c2ccc(-c3nc(-c4ccncc4)no3)cc2)cc1 | -37 | 136* | 6.8* | 177* | 94 | 12
CCOc1ccccc1NC(=S)NCc1ccco1 | -1 | 101 | 0.81 | 0 | 98 | 4
Cc1sc2nc(C(C)Sc3n[nH]c(N)n3)[nH]c(=O)c2c1C (configuration not stated) | -5 | 103 | 1.2 | 9 | 102 | 5
O=C1CSC(c2ccccc2Br)N1c1ccc(Cl)cn1 (configuration not stated) | 1 | 98 | 1.2 | 9 | 105 | -1
COc1ccc(OCC(=O)Nc2ccc(NC(=O)c3cccs3)c(OC)c2)cc1 | 0 | 99 | 1.2 | 8 | 90 | 15
Cc1ccc2c(c1)C(=O)C(=O)N2CCCOc1ccccc1C | -8 | 105 | 1.2 | 53 | 97 | 6
O=S(=O)(NCc1ccncc1)c1ccccc1 | 12 | 88 | 0.99 | -1 | 72 | 32
